Compound activity from PubChem.
The list is not random: actives were taken first. Their share in the collection is about 9.6%.
bCat nuc transl = beta-catenin nuclear translocation modulation | HeLa beta-catenin nuclear translocation, immunofluorescence imaging | nuclear translocation activity, % at 5 µM | 190,000 compounds, 0.3% hits;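 active means nuclear translocation activity above 50% at 5 µM, with a well cell count of 50 or more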;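 further: per-cell ratio of nuclear to cytoplasmic median beta-catenin stain intensity; plate controls were DMSO negative control for no effect and GSK-3 inhibitor IX positive control for full effect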
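Test system: human HeLa cell line; Doses: 5 µM primary, 0.02–20 µM confirmation; Incubation: 24 h compound exposure, 37°C; Detection: beta-catenin immunofluorescence imaging with DAPI; Read-out: beta-catenin nuclear/cytoplasmic ratio, % activation.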
Ba/F3 V617F tox = loss of viability in JAK2V617F-driven Ba/F3 cells | Ba/F3 EpoR-JAK2V617F viability, ATP luminescence | inhibition, % at 5.6 µM | 220,000 compounds, 1.1% hits | AID 1446;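 active means inhibition above the campaign mean plus 3 SD over all tested compounds, cut at about 24% in these data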;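 further: cytokine-independent growth of Ba/F3 cells driven by EpoR plus mutant JAK2; 0% = DMSO-treated cells and 100% = JAK inhibitor I control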
BaF3 parental = parental Ba/F3 viability inhibition as JAK2V617F counter-screen; CellTiter-Glo ATP luminescence; inhibition, % at 5.6 µM; 220,000 compounds, 1.1% hits;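 active means inhibition above a per-campaign cutoff, the mean inhibition of all tested compounds plus 3 SD, cut at about 27% in these data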;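 further: 0% = DMSO wells and 100% = JAK Inhibitor I control wells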
APP 5UTR inh = APP translation inhibition; SH-SY5Y APP 5'UTR-luciferase reporter, luminescence; inhibition, % at 2 µM; 190,000 compounds, 0.82% hits;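 active means inhibition above a set limit, derived from the sample mean plus 3 SD, cut at about 45% in these data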
Lmaj promast = Leishmania major promastigote growth inhibition | Leishmania major promastigotes, resazurin fluorescence viability | inhibition, % at 10 µM | 200,000 compounds, 9% hits | AID 1063; in the data active means inhibition above about 50%;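 further: promastigotes grown with compound for 44 hours at 28 °C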
MT stabilize HCS = stabilizes microtubules in HeLa cells | 200,000 compounds, 0.83% hits | % tubulin-high responders, % at 10 µM | HeLa tubulin immunostaining HCS, 24 h; share of cells brighter than vehicle mean+2SD;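 active means plate Z-score above 3 for both tubulin-high and condensed-nucleus cell shares, with cell loss under 80%, at 10 µM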;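 further: anti alpha tubulin signal scored within the nucleus-defined area of each cell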
Active calls of the source: *; x = no result shown.

SMILES | bCat nuc transl | Ba/F3 V617F tox | BaF3 parental | APP 5UTR inh | Lmaj promast | MT stabilize HCS
Cc1ccc(C2(C(F)(F)F)N=C3Sc4cc(C)ccc4N3C(=O)N2)cc1 (configuration not stated) | -2.6 | -7.6 | -3.8 | -22.0 | 7.0 | 4.8
COc1ccc(/C=C/c2nc3cc(-c4ccccc4)ccc3o2)cc1O | 4.4 | -0.2 | 0.9 | -22.8 | 87.2* | 2.0
CCN(CC)C(=O)CCCc1c[nH]c2ccccc12 | 0.7 | -1.1 | -0.5 | -6.0 | -1.5 | 5.1
O=C(COC(=O)CCc1ccc(S(=O)(=O)N2CCOCC2)cc1)NCc1ccccc1Cl | 0.0 | -1.2 | 1.8 | 10.3 | -3.9 | 1.6
Nc1nonc1C(=O)NCCNCc1ccccc1OCc1ccccc1F | -2.4 | 3.9 | 7.3 | -4.4 | 13.6 | 2.1
Cc1ccc(S(=O)(=O)Nc2cccc(Cl)c2)cc1NC(=O)c1cccnc1 | 2.5 | 3.6 | 10.4 | 0.5 | 7.5 | 3.9
COC1(C)CC2C(CC1OC(=O)c1cc([N+](=O)[O-])cc([N+](=O)[O-])c1)C2(C)C (configuration not stated) | -2.5 | 3.0 | 7.8 | -17.7 | 100.3* | 1.7
CCc1nnc(NC(=O)CSc2ccc(-c3ccccc3OC)nn2)s1 | 1.7 | -1.5 | 6.7 | -17.3 | -10.5 | 2.2
Cc1ccc(NC(=O)C(C)c2cccc(C(=O)c3ccccc3)c2)cc1O (configuration not stated) | -1.4 | -0.8 | 6.1 | 7.7 | 3.8 | 1.6
Cc1ccc2c(CC(=O)NNC(=O)c3ccccc3)coc2c1 | -3.1 | 0.6 | 6.0 | -59.4 | 54.9* | 1.5
COc1cc2[nH]c(=O)c(C(=O)NCCCN3CCCCC3)c(O)c2cc1OC | -2.7 | -2.4 | -1.5 | -5.3 | 93.7* | 1.3
N#Cc1ccc(C(=O)Nc2nc(SCc3ccc(Cl)cc3)n[nH]2)cc1 | -1.5 | 3.3 | 4.9 | -3.9 | 2.1 | 7.0
CCOC(=O)CSc1nc(C(C)(C)C)nc2ccccc12 | 0.6 | -1.1 | 7.2 | -19.3 | 0.6 | 1.9
O=C(NCCCN1CCOCC1)c1ccc(Sc2ccccc2Cl)c([N+](=O)[O-])c1 | -1.6 | -2.8 | 0.0 | -5.6 | 94.2* | 2.9
O=C(Nc1ccccc1-c1nnn(CC(=O)N2CCOCC2)n1)c1ccccc1F | -0.4 | 1.4 | 11.7 | -6.2 | -1.7 | 2.6
CN(C)CCCNCC(=O)NN(c1ccccc1)c1ccccc1 | 0.2 | -6.2 | -2.1 | x | x | x
Oc1c(I)cc(I)c2cccnc12 | x | -2.2 | 3.0 | -26.0 | -3.5 | 3.7
CCOC(=O)C1CCN(Cc2ccccc2C)CC1 | -0.3 | 0.6 | 6.2 | 12.6 | 88.7* | 1.0
COc1ccc(NC(=S)N2CCc3ccccc3C2)cc1 | -1.7 | 1.1 | 4.4 | -13.1 | -3.1 | 3.0
Cc1c(N/C(=N/S(=O)(=O)c2ccc(F)cc2)c2ccccc2)c(=O)n(-c2ccccc2)n1C | 1.0 | 2.1 | 4.6 | -18.9 | -2.8 | 3.9
Cc1ccc(C(=O)N[C@H](C(=O)OCC(=O)c2ccc[nH]2)C(C)C)cc1 | -1.6 | -2.3 | 0.5 | -6.0 | 0.4 | 1.6
CN(C)C(=O)/C(=C\c1ccncc1)NC(=O)c1ccccc1 | -1.4 | -3.5 | 0.7 | -12.7 | -5.6 | 2.7
COC(=O)c1ccc(=O)c2nc3/c(=C/O)c(O)cc(=O)c3[nH]c12 | -0.2 | -2.0 | 6.1 | x | x | x
CCOc1ccc(NC(=O)[C@@H](NC(=O)c2ccccc2Br)C(C)C)cc1 | 1.6 | -0.4 | 6.0 | -3.8 | 98.4* | 2.1
C/C(=N\NC(=O)c1cccc(S(=O)(=O)N2CCCCC2)c1)c1ccc(C)o1 | x | 1.1 | 3.6 | -2.4 | 82.0* | 5.2
SMILES | bCat nuc transl | Ba/F3 V617F tox | BaF3 parental | APP 5UTR inh | Lmaj promast | MT stabilize HCS
CCn1cc(C(=O)NCCCN2CCCC(C)C2)c(=O)c2cc(S(=O)(=O)N3CCc4ccccc4C3)ccc21 (configuration not stated) | -0.2 | 0.3 | 1.9 | 3.6 | 99.7* | 2.2
O=C1C2CCCN2C(=O)N1CCN1CCN(c2ccccc2)CC1 (configuration not stated) | 2.1 | -3.3 | 3.6 | 1.2 | 61.2* | 3.0
O=C(COn1nnc2ccccc21)NCC1CCCCC1 | -5.1 | -0.6 | 2.1 | -5.6 | -4.7 | 5.2
Cc1ccccc1Oc1cc(NC(=O)Cn2cnc([N+](=O)[O-])c2)cc([N+](=O)[O-])c1 | -5.8 | 0.5 | 10.4 | 5.7 | 97.0* | 1.6
COc1ccc(N2C(=O)C3ON(C4SC(=S)N(C)C4(C)C)C(c4ccc(Cl)cc4)C3C2=O)cc1 (configuration not stated) | -0.6 | 5.4 | 6.3 | -1.5 | -4.7 | 4.3
O=C(c1ccc([N+](=O)[O-])cc1)N1CCSC1c1cccc(Cl)c1 (configuration not stated) | x | -3.3 | -1.6 | 5.0 | 51.5* | 1.6
COc1ccc2nc(NC(=O)Cc3cccs3)sc2c1 | 0.8 | 0.8 | 3.9 | -70.7 | 58.7* | 1.2
Cc1c(Cl)c([N+](=O)[O-])nn1CCCC(=O)Nc1cc(Oc2ccccc2)cc([N+](=O)[O-])c1 | 2.6 | 1.1 | 6.6 | 13.5 | 8.7 | 4.0
Cc1c(C#N)c(N=CN(C)C)c(C(=O)c2ccc(Br)cc2)n1-c1ccc(Cl)cc1 | x | 1.8 | 4.3 | 6.5 | 99.7* | 1.5
Cc1ccc(N=C2NC(=O)/C(=C/c3cccn3C)S2)cc1 | 65.0* | 9.5 | 1.5 | x | x | x
Nc1c(C(=O)NCCN2CCOCC2)c2nc3ccccc3nc2n1-c1ccc2c(c1)OCO2 | x | 0.2 | 8.5 | -4.5 | 21.6 | 2.5
C=CCNC(=O)/C(C#N)=C/c1cc(Br)ccc1OC | 0.8 | -3.6 | 0.8 | -14.3 | 16.0 | 2.0
Cn1c(=O)n(Cc2ccccc2)c(=O)c2c1nc1n2CCCN1CCc1ccccc1 | x | 1.5 | 6.6 | 5.5 | 100.4* | 2.0
CC(C)CC1=NN(C(=O)c2ccco2)C(O)(C(F)(F)F)C1 (configuration not stated) | 1.5 | -1.8 | 2.1 | -8.8 | -3.0 | 3.4
CCN1/C(=C/c2ccc3cc(C)ccc3[n+]2CC)Sc2cc(C)c(C)cc21 | 3.9 | 99.7* | 89.1* | 46.2* | 100.3* | 14.5
Cc1occc1C(=O)N1CCCC(CCC(=O)NCc2ccc(F)c(F)c2)C1 (configuration not stated) | 2.3 | -1.7 | 1.7 | -17.5 | 2.2 | 2.6
COc1ccc(C(=O)/C=C/c2cn(CC(O)CN3CCN(C)CC3)c3ccccc23)cc1OC (configuration not stated) | 0.8 | 2.1 | -0.7 | x | x | x
Cc1ccsc1/C=N/NC(=O)c1cc(-c2ccncc2)nc2ccccc12 | 44.0 | 70.6* | 75.5* | 93.8* | 28.5 | 9.6
O=C(CSc1nnc(SCc2ccc(Cl)cc2)s1)N/N=C/c1ccccc1C(=O)O | 1.2 | -0.9 | 3.5 | x | x | x
CCOC(=O)c1sc(NC(=O)c2ccc(S(=O)(=O)N3CCOCC3)cc2)cc1C | -3.9 | 1.9 | 3.9 | -1.2 | -1.2 | 2.9
COC(=O)/C=C1\C(=O)N(c2nc3ccc(OC)cc3s2)C(=S)N1c1ccc(F)cc1 | -1.0 | 5.5 | 1.9 | -1.7 | 66.8* | 2.5
Cc1ccc(-n2c(C)cc(C=C3C(=O)CC(C)(C)CC3=O)c2C)cc1 | x | -4.3 | 0.4 | 3.9 | 98.2* | 3.7
